Results reported in ChEMBL document CHEMBL4619740, “Chalcones bearing a 3,4,5-trimethoxyphenyl motif are capable of selectively inhibiting oncogenic K-Ras signaling” (Bioorg Med Chem Lett, 2020).
Activity calls are given as the source filed them. The calls are words filed in the database; no cut-off is given here.

Assays:
GTPase KRas = GTPase KRas (Homo sapiens, UniProt P01116, G12V); experiment: Inhibition of GFP-tagged KRAS G12V mutant (unknown origin) expressed in MDCK cells cotransfected with mCherry-CAXX assessed as increase in KRAS G12V-plasma membrane dissociation incubated for 48 hrs by quantitative confocal microscopic method; format: cell-based
In short: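 MDCK cells stably co-expressing mGFP-K-RasG12V and mCherry-CAAX (endomembrane marker) treated with a range of compound concentrations for 48h. Cells fixed in 4% paraformaldehyde, imaged by confocal microscopy. PM dissociation scored as the fraction of mCherry-CAAX co-localized with GFP-K-RasG12V (Manders coefficient). IC50 estimated from dose-response plots from three independent experiments.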

[1] = system: GTPase HRas (Homo sapiens), P01112 [G12V]; experiment: Inhibition of GFP-tagged HRAS G12V mutant (unknown origin) expressed in MDCK cells cotransfected with mCherry-CAXX assessed as effect on HRAS G12V-plasma membrane dissociation incubated for 48 hrs by quantitative confocal microscopic method; format: cell-based
In short: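 MDCK cells stably co-expressing mGFP-RasG12V (K- or H-) and mCherry-CAAX endomembrane marker treated with a range of concentrations for 48 h, fixed in 4% paraformaldehyde, imaged by quantitative confocal microscopy. Fraction of mCherry-CAAX co-localized with GFP-Ras by Manders coefficient; IC50 for PM dissociation estimated from dose-response plots of three independent experiments.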

[2] = molecular target: GTPase KRas (Homo sapiens) (UniProt P01116); experiment: Inhibition of KRAS in human NCI-H358 cells assessed as MARCK phosphorylation level at 1 uM incubated for 48 hrs by Western blot analysis (reference value: 1.00 +/- 0.39); format: cell-based
[3] = molecular target: GTPase KRas (Homo sapiens) (UniProt P01116); experiment: Inhibition of KRAS in human NCI-H358 cells assessed as MARCK phosphorylation level at 25 uM incubated for 48 hrs by Western blot analysis (reference value: 1.00 +/- 0.39); format: cell-based
[4] = system: GTPase KRas (Homo sapiens), P01116 [G12V]; experiment: Inhibition of GFP-tagged KRAS G12V mutant (unknown origin) expressed in MDCK cells assessed as MARCK phosphorylation level at 1 uM incubated for 48 hrs by Western blot analysis (reference value: 1.00 +/- 0.13); format: cell-based
[5] = molecular target: GTPase KRas (Homo sapiens) (UniProt P01116); experiment: Inhibition of KRAS in human NCI-H358 cells assessed as MARCK phosphorylation level at 5 uM incubated for 48 hrs by Western blot analysis (reference value: 1.00 +/- 0.39); format: cell-based
[6] = system: GTPase KRas (Homo sapiens), P01116 [G12V]; experiment: Inhibition of GFP-tagged KRAS G12V mutant (unknown origin) expressed in MDCK cells assessed as increase in MARCK phosphorylation level incubated for 48 hrs by Western blot analysis
[7] = system: GTPase HRas (Homo sapiens), P01112 [G12V]; experiment: Inhibition of GFP-tagged HRAS G12V mutant (unknown origin) expressed in MDCK cells assessed as reduction in ERK phosphorylation level incubated for 48 hrs by Western blot analysis; format: cell-based
In short: (§1)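 MDCK cells stably expressing GFP-tagged K-RasG12V or H-RasG12V treated 48 h; lysates immunoblotted with anti-ppERK or anti-pAkt (S473) antibodies, total ERK and Akt as loading controls. Quantified as means ± S.E.M. of three independent experiments versus DMSO-treated cells; one-way ANOVA.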

[8] = system: GTPase KRas (Homo sapiens), P01116 [G12V]; experiment: Inhibition of GFP-tagged KRAS G12V mutant (unknown origin) expressed in MDCK cells assessed as MARCK phosphorylation level at 10 uM incubated for 48 hrs by Western blot analysis (reference value: 1.00 +/- 0.13); format: cell-based
[9] = molecular target: GTPase KRas (Homo sapiens) (UniProt P01116); experiment: Inhibition of KRAS in human NCI-H358 cells assessed as increase in MARCK phosphorylation level incubated for 48 hrs by Western blot analysis
[10] = system: GTPase KRas (Homo sapiens), P01116 [G12V]; experiment: Inhibition of GFP-tagged KRAS G12V mutant (unknown origin) expressed in MDCK cells assessed as reduction in ERK phosphorylation level incubated for 48 hrs by Western blot analysis; format: cell-based; in short: as §1
[11] = system: GTPase HRas (Homo sapiens), P01112 [G12V]; experiment: Inhibition of GFP-tagged HRAS G12V mutant (unknown origin) expressed in MDCK cells assessed as reduction in Akt phosphorylation level incubated for 48 hrs by Western blot analysis; format: cell-based; in short: as §1
[12] = system: GTPase KRas (Homo sapiens), P01116 [G12V]; experiment: Inhibition of GFP-tagged KRAS G12V mutant (unknown origin) expressed in MDCK cells assessed as MARCK phosphorylation level at 25 uM incubated for 48 hrs by Western blot analysis (reference value: 1.00 +/- 0.13); format: cell-based
[13] = system: GTPase KRas (Homo sapiens), P01116 [G12V,S181A]; experiment: Inhibition of GFP-tagged KRAS G12V/S181A mutant (unknown origin) expressed in MDCK cells cotransfected with mCherry-CAXX assessed as reduction in KRAS G12V-plasma membrane dissociation incubated for 48 hrs by quantitative confocal microscopic method; format: cell-based
[14] = system: GTPase KRas (Homo sapiens), P01116 [G12V]; experiment: Inhibition of GFP-tagged KRAS G12V mutant (unknown origin) expressed in MDCK cells assessed as reduction in Akt phosphorylation level incubated for 48 hrs by Western blot analysis; format: cell-based; in short: as §1
[15] = molecular target: GTPase KRas (Homo sapiens) (UniProt P01116); experiment: Inhibition of KRAS in human NCI-H358 cells assessed as MARCK phosphorylation level at 10 uM incubated for 48 hrs by Western blot analysis (reference value: 1.00 +/- 0.39); format: cell-based
[16] = system: GTPase KRas (Homo sapiens), P01116 [G12V]; experiment: Inhibition of GFP-tagged KRAS G12V mutant (unknown origin) expressed in MDCK cells assessed as MARCK phosphorylation level at 5 uM incubated for 48 hrs by Western blot analysis (reference value: 1.00 +/- 0.13); format: cell-based

Sequence of GTPase KRas (Homo sapiens) (P01116 whole entry, looked up): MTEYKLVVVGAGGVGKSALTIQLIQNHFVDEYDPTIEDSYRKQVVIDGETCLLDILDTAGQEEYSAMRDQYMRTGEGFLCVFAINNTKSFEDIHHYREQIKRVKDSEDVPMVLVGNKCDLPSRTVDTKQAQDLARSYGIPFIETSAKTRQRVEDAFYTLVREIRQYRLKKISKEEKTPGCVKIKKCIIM
Sequence of GTPase HRas (Homo sapiens), P01112 [G12V] (P01112 whole entry G12V): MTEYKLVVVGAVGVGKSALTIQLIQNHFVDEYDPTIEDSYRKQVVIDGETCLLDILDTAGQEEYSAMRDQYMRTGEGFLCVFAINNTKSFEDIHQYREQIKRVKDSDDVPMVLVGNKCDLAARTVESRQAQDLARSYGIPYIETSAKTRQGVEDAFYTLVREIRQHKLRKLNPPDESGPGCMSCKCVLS
Sequence of GTPase KRas (P01116 whole entry G12V): as the sequence (P01116 whole entry, looked up) above, with G12V counted along it
Sequence of GTPase KRas (Homo sapiens), P01116 [G12V] (P01116 whole entry G12V): as the sequence (P01116 whole entry, looked up) above, with G12V counted along it
Sequence of GTPase KRas (Homo sapiens), P01116 [G12V,S181A] (P01116 1-164 with tags or gaps G12V,S181A): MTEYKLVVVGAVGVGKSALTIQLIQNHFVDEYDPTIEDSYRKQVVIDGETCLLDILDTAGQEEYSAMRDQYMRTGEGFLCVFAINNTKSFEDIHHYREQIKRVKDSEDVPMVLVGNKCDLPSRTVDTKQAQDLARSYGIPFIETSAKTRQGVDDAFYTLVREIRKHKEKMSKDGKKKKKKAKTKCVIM

Question: `COc1cc(C(=O)/C=C/c2ccc([N+](=O)[O-])cc2)cc(OC)c1OC` was tested. Which IC50 (GTPase KRas) did it give?
Answer: Its IC50 is 8.2 µM.

Question: With `COc1cc(/C=C/C(=O)c2ccc(N)cc2)cc(OC)c1OC` as the compound, how does the IC50 (GTPase KRas) read?
Answer: The IC50 was 9.17 µM.

Question: How did the IC50 (GTPase KRas) turn out when `COc1ccc(C(=O)/C=C/c2cc(OC)c(OC)c(OC)c2)cc1` was run?
Answer: Its IC50 is 8.29 µM.

Question: `COc1cc(/C=C/C(=O)c2ccc(Br)cc2)cc(OC)c1OC` was tested. Which IC50 (GTPase KRas) did it give?
Answer: Its IC50 is 24.6 µM.

Question: How did the IC50 (GTPase KRas) turn out when `COc1cc(/C=C/C(=O)c2ccc(F)cc2)cc(OC)c1OC` was run?
Answer: Its IC50 is 15.9 µM.

Question: Which inhibition [1] does the source give for `COc1cc(/C=C/C(=O)c2ccc(N(C)C)cc2)cc(OC)c1OC` here?
Answer: Its inhibition is “inactive”.

Question: What about the IC50 (GTPase KRas) of the same compound?
Answer: The IC50 was 7.42 µM.

Question: How did the fold change (FC) [2] turn out when `COc1cc(/C=C/C(=O)c2ccc([N+](=O)[O-])cc2)cc(OC)c1OC` was run?
Answer: The fold change (FC) was 1.89.

Question: What about the inhibition [1] of the same compound?
Answer: The inhibition was “inactive”.

Question: And the fold change (FC) [3]?
Answer: Its fold change (FC) is 2.65.

Question: And the fold change (FC) [4]?
Answer: Its fold change (FC) is 1.31.

Question: And the fold change (FC) [5]?
Answer: The fold change (FC) was 1.92.

Question: What about the inhibition [6] of the same compound?
Answer: Its inhibition is “Dose-dependent effect”.

Question: What about the inhibition [7] of the same compound?
Answer: Its inhibition is “inactive”.

Question: What about the fold change (FC) [8] of the same compound?
Answer: Its fold change (FC) is 2.85.

Question: And the inhibition [9]?
Answer: Its inhibition is “Dose-dependent effect”.

Question: And the inhibition [10]?
Answer: The inhibition was “Active”.

Question: What about the inhibition [11] of the same compound?
Answer: The inhibition was “inactive”.

Question: What about the fold change (FC) [12] of the same compound?
Answer: The fold change (FC) was 2.8.

Question: And the inhibition [13]?
Answer: Its inhibition is “inactive”.

Question: And the inhibition [14]?
Answer: Its inhibition is “Active”.

Question: What about the fold change (FC) [15] of the same compound?
Answer: Its fold change (FC) is 2.57.

Question: What about the fold change (FC) [16] of the same compound?
Answer: Its fold change (FC) is 1.76.

Question: What about the IC50 (GTPase KRas) of the same compound?
Answer: Its IC50 is 7.01 µM.

Question: `COc1cc(/C=C/C(=O)c2c(F)cccc2F)cc(OC)c1OC` was tested. Which IC50 (GTPase KRas) did it give?
Answer: Its IC50 is 8.2 µM.

Question: With `COc1cc(/C=C/C(=O)c2ccccn2)cc(OC)c1OC` as the compound, how does the IC50 (GTPase KRas) read?
Answer: The IC50 was 53 µM.

Question: Which IC50 (GTPase KRas) does the source give for `COc1cc(C(=O)/C=C/c2c(F)cccc2F)cc(OC)c1OC` here?
Answer: Its IC50 is 7.49 µM.
